Values after ≈ are worked out from the molar mass of the structure shown.
Key:
Type in all cases: functional
[1] = test system: Enterobacter cloacae; test: In vitro antibacterial activity against Enterobacter cloacae 963
[2] = test system: Escherichia coli; test: In vitro antibacterial activity against Escherichia coli NIHJ JC-2
How it was run: (§1)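 Two-fold agar dilution MIC on Mueller-Hinton agar (pH 7.4), following the Japan Society of Chemotherapy MIC Committee method. Inoculum was about 10⁶ CFU, and growth was read after 20 h at 37 °C. MIC is reported in µg/mL.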

[3] = test system: Escherichia coli; test: In vitro antibacterial activity against Escherichia coli P-5101; how it was run: as §1
[4] = test system: Klebsiella pneumoniae; test: In vitro antibacterial activity against Klebsiella pneumoniae 13; how it was run: as §1
[5] = organism: Mus musculus; test: Oral efficacy against Pseudomonas aeruginosa 12 on Systemic Infections in Mice
How it was run: (§2)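 Groups of at least 10 male Std-ddY mice (20 ± 2 g) were infected ip, with S. pyogenes A65 at 3×10^7 cells or P. aeruginosa 12 at 4×10^3 cells. Compounds were suspended in 0.2% sodium carboxymethylcellulose and given orally at 0 and 6 h postinfection. The result is reported as ED50 in mg/kg.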

[6] = organism: Mus musculus; test: Oral efficacy against Streptococcus pyogenes A65 on Systemic Infections in Mice; how it was run: as §2
[7] = test system: Moraxella bovis; test: In vitro antibacterial activity against glucose nonfermenter Moraxella bovis P-7101; how it was run: as §1
[8] = test system: Pseudomonas aeruginosa; test: In vitro antibacterial activity against Pseudomonas aeruginosa IFO 3445; how it was run: as §1
[9] = test system: Pseudomonas aeruginosa; test: In vitro antibacterial activity against Pseudomonas aeruginosa 12; how it was run: as §1
[10] = test system: Serratia marcescens; test: In vitro antibacterial activity against Serratia marcescence S-9; how it was run: as §1
[11] = test system: Staphylococcus aureus; test: In vitro antibacterial activity against Staphylococcus aureus 209P JC-1; how it was run: as §1
[12] = test system: Staphylococcus aureus; test: In vitro antibacterial activity against Staphylococcus aureus 50774; how it was run: as §1
[13] = test system: Staphylococcus epidermidis; test: In vitro antibacterial activity against Streptococcus epidermis 8; how it was run: as §1
[14] = test system: Enterococcus faecalis; test: In vitro antibacterial activity against Streptococcus faecalis 2473; how it was run: as §1
[15] = test system: Streptococcus pyogenes; test: In vitro antibacterial activity against Streptococcus pyogenes A65; how it was run: as §1
[16] = test system: Serratia marcescens; test: In vitro antibacterial activity against Serratia marcescene S-9; how it was run: as §1

Q: Which MIC [1] does the source give for `C[C@@H]1CN(c2c(F)c(N)c3c(=O)c(C(=O)O)cn(C4CC4)c3c2F)C[C@@H](C)N1` (relative stereo) here?
A: 0.1 µg/mL (≈ 0.255 µM)

Q: What about the MIC [2] of the same compound?
A: 0.0125 µg/mL (≈ 0.0319 µM)

Q: And the MIC [3]?
A: 0.0125 µg/mL (≈ 0.0319 µM)

Q: What about the MIC [4] of the same compound?
A: 0.1 µg/mL (≈ 0.255 µM)

Q: And the ED50 [5]?
A: 6.33 mg/kg

Q: What about the ED50 [6] of the same compound?
A: 7.38 mg/kg

Q: What about the MIC [7] of the same compound?
A: 0.78 µg/mL (≈ 1.99 µM)

Q: And the MIC [8]?
A: 0.78 µg/mL (≈ 1.99 µM)

Q: And the MIC [9]?
A: 0.78 µg/mL (≈ 1.99 µM)

Q: What about the MIC [10] of the same compound?
A: 0.39 µg/mL (≈ 0.994 µM)

Q: And the MIC [11]?
A: 0.025 µg/mL (≈ 0.0637 µM)

Q: What about the MIC [12] of the same compound?
A: 0.025 µg/mL (≈ 0.0637 µM)

Q: What about the MIC [13] of the same compound?
A: 0.0125 µg/mL (≈ 0.0319 µM)

Q: What about the MIC [14] of the same compound?
A: 0.39 µg/mL (≈ 0.994 µM)

Q: And the MIC [15]?
A: 0.39 µg/mL (≈ 0.994 µM)

Q: Which MIC [1] does the source give for `C[C@@H]1CN(c2c(F)c(N)c3c(=O)c(C(=O)O)cn(C4CC4)c3c2F)C[C@H](C)N1` [SPARFLOXACIN] here?
A: 0.05 µg/mL (≈ 0.127 µM)

Q: What about the MIC [2] of the same compound?
A: 0.0125 µg/mL (≈ 0.0319 µM)

Q: What about the MIC [3] of the same compound?
A: 0.0125 µg/mL (≈ 0.0319 µM)

Q: What about the MIC [4] of the same compound?
A: 0.05 µg/mL (≈ 0.127 µM)

Q: And the ED50 [5]?
A: 1.57 mg/kg

Q: What about the ED50 [6] of the same compound?
A: 3.36 mg/kg

Q: What about the MIC [7] of the same compound?
A: 0.39 µg/mL (≈ 0.994 µM)

Q: What about the MIC [8] of the same compound?
A: 0.39 µg/mL (≈ 0.994 µM)

Q: And the MIC [9]?
A: 0.39 µg/mL (≈ 0.994 µM)

Q: What about the MIC [10] of the same compound?
A: 0.2 µg/mL (≈ 0.51 µM)

Q: And the MIC [11]?
A: 0.05 µg/mL (≈ 0.127 µM)

Q: What about the MIC [12] of the same compound?
A: 0.05 µg/mL (≈ 0.127 µM)

Q: And the MIC [13]?
A: 0.05 µg/mL (≈ 0.127 µM)

Q: What about the MIC [14] of the same compound?
A: 0.78 µg/mL (≈ 1.99 µM)

Q: And the MIC [15]?
A: 0.39 µg/mL (≈ 0.994 µM)

Q: Which MIC [1] does the source give for `CC1CN(c2c(F)c(F)c3c(=O)c(C(=O)O)cn(C4CC4)c3c2F)CCN1` (stereo not given) here?
A: 0.025 µg/mL (≈ 0.0656 µM)

Q: What about the MIC [2] of the same compound?
A: 0.0125 µg/mL (≈ 0.0328 µM)

Q: And the MIC [3]?
A: 0.0063 µg/mL (≈ 0.0165 µM)

Q: What about the MIC [4] of the same compound?
A: 0.05 µg/mL (≈ 0.131 µM)

Q: And the ED50 [5]?
A: 2.46 mg/kg

Q: And the ED50 [6]?
A: 17.3 mg/kg

Q: What about the MIC [7] of the same compound?
A: 1.56 µg/mL (≈ 4.09 µM)

Q: What about the MIC [8] of the same compound?
A: 0.78 µg/mL (≈ 2.05 µM)

Q: And the MIC [9]?
A: 0.78 µg/mL (≈ 2.05 µM)

Q: And the MIC [16]?
A: 0.2 µg/mL (≈ 0.524 µM)

Q: And the MIC [11]?
A: 0.2 µg/mL (≈ 0.524 µM)

Q: What about the MIC [12] of the same compound?
A: 0.2 µg/mL (≈ 0.524 µM)

Q: And the MIC [13]?
A: 0.2 µg/mL (≈ 0.524 µM)

Q: What about the MIC [14] of the same compound?
A: 3.13 µg/mL (≈ 8.21 µM)

Q: And the MIC [15]?
A: 1.56 µg/mL (≈ 4.09 µM)

Q: `CC1CN(c2c(F)c(N)c3c(=O)c(C(=O)O)cn(C4CC4)c3c2F)CCN1` (stereo not given) was tested. Which MIC [1] did it give?
A: 0.025 µg/mL (≈ 0.0661 µM)

Q: And the MIC [2]?
A: 0.006 µg/mL (≈ 0.0159 µM)

Q: What about the MIC [3] of the same compound?
A: 0.0063 µg/mL (≈ 0.0166 µM)

Q: And the MIC [4]?
A: 0.0125 µg/mL (≈ 0.033 µM)

Q: What about the ED50 [5] of the same compound?
A: 1.11 mg/kg

Q: What about the ED50 [6] of the same compound?
A: 6.54 mg/kg

Q: What about the MIC [7] of the same compound?
A: 0.39 µg/mL (≈ 1.03 µM)

Q: And the MIC [8]?
A: 0.2 µg/mL (≈ 0.529 µM)

Q: And the MIC [9]?
A: 0.2 µg/mL (≈ 0.529 µM)

Q: What about the MIC [10] of the same compound?
A: 0.05 µg/mL (≈ 0.132 µM)

Q: And the MIC [11]?
A: 0.025 µg/mL (≈ 0.0661 µM)

Q: And the MIC [12]?
A: 0.025 µg/mL (≈ 0.0661 µM)

Q: What about the MIC [13] of the same compound?
A: 0.025 µg/mL (≈ 0.0661 µM)

Q: What about the MIC [14] of the same compound?
A: 0.39 µg/mL (≈ 1.03 µM)

Q: And the MIC [15]?
A: 0.39 µg/mL (≈ 1.03 µM)

Q: With `Nc1c(F)c(N2CCNC(CF)C2)c(F)c2c1c(=O)c(C(=O)O)cn2C1CC1` (stereo not given) as the compound, how does the MIC [1] read?
A: 0.025 µg/mL (≈ 0.0631 µM)

Q: And the MIC [2]?
A: 0.0063 µg/mL (≈ 0.0159 µM)

Q: And the MIC [3]?
A: 0.0063 µg/mL (≈ 0.0159 µM)

Q: What about the MIC [4] of the same compound?
A: 0.025 µg/mL (≈ 0.0631 µM)

Q: What about the ED50 [5] of the same compound?
A: 7.02 mg/kg

Q: And the ED50 [6]?
A: 17.4 mg/kg

Q: And the MIC [7]?
A: 0.39 µg/mL (≈ 0.984 µM)

Q: What about the MIC [8] of the same compound?
A: 0.39 µg/mL (≈ 0.984 µM)

Q: And the MIC [9]?
A: 0.2 µg/mL (≈ 0.505 µM)

Q: What about the MIC [10] of the same compound?
A: 0.1 µg/mL (≈ 0.252 µM)

Q: What about the MIC [11] of the same compound?
A: 0.025 µg/mL (≈ 0.0631 µM)

Q: What about the MIC [12] of the same compound?
A: 0.0125 µg/mL (≈ 0.0315 µM)

Q: What about the MIC [13] of the same compound?
A: 0.0125 µg/mL (≈ 0.0315 µM)

Q: And the MIC [14]?
A: 0.39 µg/mL (≈ 0.984 µM)

Q: What about the MIC [15] of the same compound?
A: 0.2 µg/mL (≈ 0.505 µM)

Q: What does the source list for `C[C@@H]1CN(c2c(F)c(N)c3c(=O)c(C(=O)O)cn(C4CC4)c3c2F)C[C@H](C)N1C`?
A: MIC [1]: 0.05 µg/mL (≈ 0.123 µM); MIC [2]: 0.025 µg/mL (≈ 0.0615 µM); MIC [3]: 0.0125 µg/mL (≈ 0.0308 µM); MIC [4]: 0.1 µg/mL (≈ 0.246 µM); ED50 [5]: 2.21 mg/kg; ED50 [6]: 5.64 mg/kg; MIC [7]: 0.78 µg/mL (≈ 1.92 µM); MIC [8]: 0.78 µg/mL (≈ 1.92 µM); MIC [9]: 0.39 µg/mL (≈ 0.96 µM); MIC [10]: 0.2 µg/mL (≈ 0.492 µM); MIC [11]: 0.05 µg/mL (≈ 0.123 µM); MIC [12]: 0.025 µg/mL (≈ 0.0615 µM); MIC [13]: 0.05 µg/mL (≈ 0.123 µM); MIC [14]: 0.39 µg/mL (≈ 0.96 µM); MIC [15]: 0.39 µg/mL (≈ 0.96 µM)

Reference: ChEMBL document CHEMBL1124792, “Synthesis and structure-activity relationships of 5-substituted 6,8-difluoroquinolones, including sparfloxacin, a new quinolone antibacterial agent with improved potency” (1990)
